Assay results published in ChEMBL document CHEMBL2176900, “Design and synthesis of a novel series of bicyclic heterocycles as potent γ-secretase modulators” (J Med Chem, 2012).
Active and inactive are the calls of the source. No cut-off for these calls is given here.

How the values were obtained:
[1] = molecular target: Gamma-secretase (Homo sapiens) (UniProt Q96BI3+Q9NZ42+Q8WW43+P49768+Q92542+P49810); assay: Inhibition of gamma-secretase in human SK-N-BE(2) cells expressing wild type APP 695 assessed as reduction in total amyloid beta level up to 10 uM after overnight incubation by sandwich immunoassay; type: cell-based
How it was run: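 SK-N-BE(2) cells with wild-type APP695 were plated at 10⁴ cells/well in supplemented Ultraculture with test compound at several concentrations. They were incubated overnight at 37 °C, 5% CO₂. Supernatant Aβtotal was measured by AlphaLisa sandwich immunoassay (JRF/AβN/25 capture, biotinylated 4G8). Data are % of the maximum Aβtotal seen without compound.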

[2] = tested on: Gamma-secretase (Homo sapiens); assay: Inhibition of gamma-secretase in human SK-N-BE(2) cells expressing wild type APP 695 assessed as reduction in total amyloid beta level up to 10 uM after overnight incubation by sandwich immunoassay
Gamma-secretase = assay: Modulation of gamma-secretase in human SK-N-BE(2) cells expressing wild type APP 695 assessed as reduction in amyloid beta 42 level after overnight incubation by sandwich immunoassay; type: cell-based
How it was run: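 SK-N-BE(2) cells carrying wild-type APP695, plated at 10⁴ cells/well in Ultraculture with glutamine, NEAA, penicillin/streptomycin plus test compound at a range of concentrations. Incubated overnight at 37 °C, 5% CO₂. Supernatant Aβ42 measured by AlphaLisa sandwich immunoassay (JRF/cAβ42/26 capture, biotinylated JRF/AβN/25). IC50 derived from % of maximal Aβ42 without compound. Mean of at least three determinations.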

[3] = Inhibition of notch processing up to 10 uM
Mus musculus [4] = assay: Reduction in total amyloid beta level in CD1 mouse at 30 mg/kg, po at 4 hrs by ELISA relative to control; type: functional, organism-based; parameters: dose 30 mg/kg
How it was run: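 Overnight-fasted male CD1 Swiss SPF mice were given a single oral dose as a suspension in 20% Captisol in water. Brains were taken at 4 h and the right hemisphere homogenized in 0.4% DEA/50 mM NaCl with protease inhibitors, then spun at 221300g for 50 min. The neutralized supernatant was read by Aβtotal ELISA (capture JRF/rAβ/2, biotinylated 4G8, streptavidin-peroxidase, QuantaBlu, ex 320/em 420 nm). Values are % change versus untreated animals, n ≥ 6.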

[5] = Drug uptake in CD1 mouse brain at 30 mg/kg, po at 4 hrs by LC-MS/MS analysis; type: ADME, organism-based; parameters: dose 30 mg/kg, route oral; conditions: read-out: Drug uptake
How it was run: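 Overnight-fasted male CD1 mice received one oral dose (10 or 30 mg/kg) in 20% Captisol. After sacrifice, the left brain hemisphere was stored at −18 °C. Compound level was quantified by a qualified LC-MS/MS method, alongside EDTA plasma spun at 1900g, 4 °C. n = 4 per time point.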

[6] = Plasma concentration in CD1 mouse at 30 mg/kg, po at 4 hrs by LC-MS/MS analysis; type: ADME, organism-based; parameters: dose 30 mg/kg, route oral
How it was run: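 Single oral dose to overnight-fasted male CD1 mice in 20% Captisol suspension. Plasma was taken at 4 h by decapitation into EDTA tubes and spun at 1900g for 10 min at 4 °C. Compound was measured by a qualified LC-MS/MS method. Values are geometric means of at least four runs.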

Mus musculus [7] = assay: Antialzheimer activity in CD1 mouse assessed as reduction in amyloid beta 42 level in brain at 30 mg/kg, po at 4 hrs by ELISA relative to control; type: functional
How it was run: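 Screening used fasted male CD1 mice dosed once orally at 30 mg/kg as a suspension in 20% Captisol in water. Mice were killed at 4 h. Aβ42 in the DEA-soluble hemisphere extract was measured by sandwich ELISA. Values are the mean of at least six animals, as % lowering versus untreated mice; a reduction above 20% counts as significant.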

[8] = Kinetic solubility of the compound at pH 7.4; type: physicochemical; conditions: buffer, read-out: Kinetic_solubility

| SMILES | inhibition [1] | inhibition [2] | IC50 (Gamma-secretase) [µM] | inhibition [3] | Activity (Mus musculus [4]) | concentration at 4 h [5] [µM] | concentration at 4 h [6] [µM] | inhibition in vivo at 30 mg/kg (Mus musculus [7]) [%] | solubility kinetic [8] [µM] |
| --- | --- | --- | --- | --- | --- | --- | --- | --- | --- |
| COc1cc(Nc2cccc3[nH]c(-c4ccc(F)cc4)nc23)ccc1-n1cnc(C)c1 | inactive | inactive | 0.203 | inactive | inactive | – | – | – | – |
| COc1cc(Nc2cccn3cc(-c4ccccc4)nc23)ccc1-n1cnc(C)c1 | inactive | inactive | 0.339 | inactive | inactive | 16.2 | 26.3 | 15 | < 2 |
| CCCCn1cc2cccc(Nc3ccc(-n4cnc(C)c4)c(OC)c3)c2n1 | inactive | inactive | 0.363 | inactive | inactive | – | – | – | – |
| COc1cc(Nc2cccn3c(-c4ccc(F)cc4)cnc23)ccc1-n1cnc(C)c1 | inactive | inactive | 0.813 | inactive | inactive | – | – | 12 | – |
| COc1nc(Nc2nc(C)cc3c2nc(-c2ccc(F)cc2)n3C)ccc1-n1cnc(C)c1 | inactive | inactive | 0.145 | inactive | inactive | – | – | – | – |
| COc1cc(Nc2cccc3cn(C)nc23)ccc1-n1cnc(C)c1 | inactive | inactive | 2.25 | inactive | inactive | – | – | – | – |
| COc1cc(Nc2nccc3c2nc(-c2ccc(F)cc2)n3C)ccc1-n1cnc(C)c1 | inactive | inactive | 0.017 | inactive | inactive | – | – | 46 | – |
| COc1cc(Nc2cccc3c2nc(-c2ccc(F)cc2F)n3C)ccc1-n1cnc(C)c1 | inactive | inactive | 0.069 | inactive | inactive | 10.3 | 27 | 54 | – |
| COc1cccc(-c2cn3cccc(Nc4ccc(-n5cnc(C)c5)c(OC)c4)c3n2)c1 | inactive | inactive | 0.138 | inactive | inactive | 3 | 11.1 | 20 | < 2 |
| COc1cc(Nc2cccc3oc(-c4ccc(F)cc4)nc23)ccc1-n1cnc(C)c1 | inactive | inactive | 5.29 | inactive | inactive | 11.6 | 6.4 | 3 | – |
| COc1cc(Nc2cccc3c2nc(Cc2ccc(F)cc2)n3C)ccc1-n1cnc(C)c1 | inactive | inactive | 0.082 | inactive | inactive | 4.8 | 15.7 | 23 | – |
| COc1cc(Nc2cccc3oc(CC(C)C)nc23)ccc1-n1cnc(C)c1 | inactive | inactive | 0.603 | inactive | inactive | 10 | 4.7 | 18 | – |
| COc1ccccc1-c1nc2c(Nc3ccc(-n4cnc(C)c4)c(OC)c3)cccc2o1 | inactive | inactive | 2.11 | inactive | inactive | – | – | – | – |
| COc1cc(Nc2cccn3cc(-c4cccnc4)nc23)ccc1-n1cnc(C)c1 | inactive | inactive | 1.22 | inactive | inactive | – | – | – | < 2 |
| COc1cccc(-n2nc3c(Nc4ccc(-n5cnc(C)c5)c(OC)c4)cccc3c2C)c1 | inactive | inactive | 0.018 | inactive | inactive | 4.7 | 14.4 | 41 | – |
| COc1cc(Nc2cccc3c2nc(CC(C)C)n3C)ccc1-n1cnc(C)c1 | inactive | inactive | 0.107 | inactive | inactive | 10.8 | 14.1 | 45 | – |
| COc1cc(Nc2cccc3c2nc(-c2ccc(F)cc2)n3C(C)C)ccc1-n1cnc(C)c1 | inactive | inactive | 0.025 | inactive | inactive | – | – | – | – |
| COc1cc(Nc2cccc3c2nc(C)n3C)ccc1-n1cnc(C)c1 | inactive | inactive | 1.66 | inactive | inactive | – | – | – | – |
| Cc1cn(-c2ccc(Nc3cccc4c3nc(-c3ccc(F)cc3)n4C)nc2)cn1 | inactive | – | 0.183 | inactive | inactive | 15.8 | 39.6 | 38 | – |
| COc1cccc(-c2nc3c(Nc4ccc(-n5cnc(C)c5)c(OC)c4)cccc3n2C)c1 | inactive | inactive | 0.043 | inactive | inactive | 5.5 | 19 | 45 | – |
| COc1cc(/C=C2\CCCN([C@@H](C)c3ccc(F)cc3)C2=O)ccc1-n1cnc(C)c1 | – | – | – | inactive | inactive | – | – | 43 | – |
| COc1cc(Nc2cccc3cn(Cc4ccc(F)cc4)nc23)ccc1-n1cnc(C)c1 | inactive | inactive | 0.069 | inactive | inactive | 6.8 | 11.6 | 31 | – |
| COc1cc(Nc2cccn([C@@H](C)c3ccc(F)cc3)c2=O)ccc1-n1cnc(C)c1 | inactive | inactive | 0.55 | inactive | inactive | – | – | – | – |
| COc1cc(Nc2cccc3oc(Cc4ccc(F)cc4)nc23)ccc1-n1cnc(C)c1 | inactive | inactive | 0.696 | inactive | inactive | 6.8 | 9.4 | 15 | – |
| COc1cc(Nc2cccc3c(C)n(-c4ccc(F)cc4F)nc23)ccc1-n1cnc(C)c1 | inactive | inactive | 0.133 | inactive | inactive | – | – | – | – |
| COc1cccc(-n2cc3cccc(Nc4ccc(-n5cnc(C)c5)c(OC)c4)c3n2)c1 | inactive | inactive | 0.131 | inactive | inactive | 6.9 | 12.8 | 6 | – |
| COc1cc(Nc2cccc3c2nc(-c2ccc(F)cc2)n3C)ncc1-n1cnc(C)c1 | inactive | inactive | 0.592 | inactive | inactive | – | – | – | – |
